Reference: ChEMBL document CHEMBL5316281, “Trojan Horse Siderophore Conjugates Induce Pseudomonas aeruginosa Suicide and Qualify the TonB Protein as a Novel Antibiotic Target” (2023)
Active and inactive are the calls of the source. The rule behind the calls is not given here. Where a SMILES comes first, the peptide text is derived from it. [ ]: non-standard residue; d: D form. The star is where a group is joined. X6 = CC(=O)Oc1cccc(C(=O)NCc2cc(CNC(=O)c3cccc(OC(C)=O)c3OC(C)=O)c(NC(=O)CCCc3cn(CCOCCOCCOCCOCCOCCOCCOCCOCCNC(=O)COCC(=O)*)nn3)c(CNC(=O)c3cccc(OC(C)=O)c3OC(C)=O)c2)c1OC(C)=O; X1 = O=C(COCC(=O)*)NCCOCCOCCOCCOCCOCCOCCOCCOCCn1cc(CCCC(=O)Nc2c(CNC(=O)c3cccc(O)c3O)cc(CNC(=O)c3cccc(O)c3O)cc2CNC(=O)c2cccc(O)c2O)nn1; X5 = O=C(CCSSCCC(=O)*)NCCOCCOCCOCCOCCOCCn1cc(CCCC(=O)Nc2c(CNC(=O)c3cccc(O)c3O)cc(CNC(=O)c3cccc(O)c3O)cc2CNC(=O)c2cccc(O)c2O)nn1; Benzoyl(2,3-diOH) = O=C(c1cccc(O)c1O)*

Columns and labels:
[1] = test system: Pseudomonas aeruginosa; assay: Antimicrobial activity against Pseudomonas aeruginosa harboring deltapvdF-deltapchA mutant assessed as inhibition of bacterial growth by measuring minimal inhibitory concentration incubated for 24 hrs in presence of iron-depleted CAA medium; assay type: functional
[2] = test system: Pseudomonas aeruginosa; assay: Antimicrobial activity against Pseudomonas aeruginosa harboring deltapvdF-deltapchA mutant assessed as inhibition of bacterial growth by measuring minimal inhibitory concentration incubated for 48 hrs in presence of iron-depleted CAA medium; assay type: functional
[3] = test system: Pseudomonas aeruginosa; assay: Antimicrobial activity against Pseudomonas aeruginosa PAO1 assessed as inhibition of bacterial growth in presence of iron-depleted CAA medium; assay type: functional, organism-based
[4] = test system: Pseudomonas aeruginosa; assay: Antimicrobial activity against Pseudomonas aeruginosa harboring deltapvdF-deltapchA mutant assessed as increase in pfeA transcription level at 10 uM incubated for 8 hrs in presence of iron-depleted CAA medium by qRT-PCR analysis; assay type: functional, organism-based
Method in brief: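 Cells grown in CAA medium for 8 h at 30 °C with vigorous shaking, with or without 10 μM compound; 2.5 x 10⁸ cells stabilized in two volumes RNAprotect; RNA processed per earlier protocol; RT-qPCR with primer efficiencies from serially diluted genomic DNA; double ΔCT analysis.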

CC[C@H](C)[C@H](NC(=O)[C@H](CCSC)NC(=O)[C@@H](NC(=O)[C@H](C)NC(=O)CNC(=O)[C@H](CC(C)C)NC(=O)[C@H](CC(=O)O)NC(=O)[C@@H](NC(=O)[C@H](CO)NC(=O)[C@H](CO)NC(=O)[C@H](CC(=O)O)NC(=O)c1cccc(O)c1O)C(C)C)[C@@H](C)O)C(=O)N[C@H](C(=O)N[C@@H](CO)C(=O)N[C@@H](CC(N)=O)C(=O)N[C@@H](CCC(N)=O)C(=O)N[C@@H](CC(C)C)C(=O)NCC(=O)N[C@H](C(=O)N[C@H](C(=O)N[C@@H](CCCCN)C(N)=O)[C@@H](C)CC)[C@@H](C)O)[C@@H](C)O
MIC [1]: > 64 µM | MIC [2]: > 64 µM | Activity [3]: inactive

CC[C@@H](C)[C@@H](NC(=O)[C@@H](CCSC)NC(=O)[C@H](NC(=O)[C@@H](C)NC(=O)CNC(=O)[C@@H](CC(C)C)NC(=O)[C@@H](CC(=O)O)NC(=O)[C@H](NC(=O)[C@@H](CO)NC(=O)[C@@H](CO)NC(=O)[C@@H](CC(=O)O)NC(=O)c1cccc(O)c1O)C(C)C)[C@H](C)O)C(=O)N[C@@H](C(=O)N[C@H](CO)C(=O)N[C@H](CC(N)=O)C(=O)N[C@H](CCC(N)=O)C(=O)N[C@H](CC(C)C)C(=O)NCC(=O)N[C@@H](C(=O)N[C@@H](C(=O)N[C@H](CCCCN)C(N)=O)[C@H](C)CC)[C@H](C)O)[C@@H](C)O
MIC [1]: > 64 µM | MIC [2]: > 64 µM | Activity [3]: inactive

CC[C@H](C)[C@H](NC(=O)[C@H](CCSC)NC(=O)[C@@H](NC(=O)[C@H](C)NC(=O)CNC(=O)[C@H](CC(C)C)NC(=O)[C@H](CC(=O)O)NC(=O)[C@@H](NC(=O)[C@H](CO)NC(=O)[C@H](CO)NC(=O)[C@@H](N)CC(=O)O)C(C)C)[C@@H](C)O)C(=O)N[C@H](C(=O)N[C@@H](CO)C(=O)N[C@@H](CC(N)=O)C(=O)N[C@@H](CCC(N)=O)C(=O)N[C@@H](CC(C)C)C(=O)NCC(=O)N[C@H](C(=O)N[C@H](C(=O)N[C@@H](CCCCNC(=O)c1cccc(O)c1O)C(N)=O)[C@@H](C)CC)[C@@H](C)O)[C@@H](C)O (H-DSSVDLGATMITSNQLGTIK(Benzoyl(2,3-diOH))-NH2)
MIC [1]: > 64 µM | MIC [2]: > 64 µM | Activity [3]: inactive

CC[C@H](C)[C@H](NC(=O)[C@@H](N)C(C)C)C(=O)N[C@@H](CCC(=O)O)C(=O)N[C@@H](CC(C)C)C(=O)NCC(=O)N[C@@H](CCC(=O)O)C(=O)N[C@@H](CCC(N)=O)C(=O)N[C@H](C(=O)N[C@H](C(=O)N[C@H](C(=O)N[C@@H](C)C(=O)N[C@H](C(=O)N[C@@H](C)C(=O)N[C@@H](CCC(N)=O)C(=O)N[C@@H](CCC(=O)O)C(=O)N[C@@H](CCC(=O)O)C(=O)N[C@H](C(=O)N[C@@H](CCCCN)C(=O)N[C@@H](CCC(N)=O)C(=O)N[C@@H](CCCCNC(=O)c1cccc(O)c1O)C(N)=O)[C@@H](C)O)[C@@H](C)O)C(C)C)C(C)C)[C@@H](C)O (H-VIELGEQTVVATAQEETKQK(Benzoyl(2,3-diOH))-NH2)
MIC [1]: > 64 µM | MIC [2]: > 64 µM | Activity [3]: inactive

CC[C@H](C)[C@H](NC(=O)[C@@H](N)C(C)C)C(=O)N[C@@H](CCC(=O)O)C(=O)N[C@@H](CC(C)C)C(=O)NCC(=O)N[C@@H](CCC(=O)O)C(=O)N[C@@H](CCC(N)=O)C(=O)N[C@H](C(=O)N[C@H](C(=O)N[C@H](C(=O)N[C@@H](C)C(=O)N[C@H](C(=O)N[C@@H](C)C(=O)N[C@@H](CCC(N)=O)C(=O)N[C@@H](CCC(=O)O)C(=O)N[C@@H](CCC(=O)O)C(=O)N[C@H](C(=O)N[C@@H](CCCCN)C(=O)N[C@@H](CCC(N)=O)C(=O)N[C@@H](CCCCNC(=O)CCSSCCC(=O)NCCOCCOCCOCCOCCOCCn1cc(CCCC(=O)Nc2c(CNC(=O)c3cccc(O)c3O)cc(CNC(=O)c3cccc(O)c3O)cc2CNC(=O)c2cccc(O)c2O)nn1)C(N)=O)[C@@H](C)O)[C@@H](C)O)C(C)C)C(C)C)[C@@H](C)O (H-VIELGEQTVVATAQEETKQK(X5)-NH2)
MIC [1]: > 64 µM | MIC [2]: > 64 µM | Activity [3]: inactive

CC[C@H](C)[C@H](NC(=O)[C@@H](N)C(C)C)C(=O)N[C@@H](CCC(=O)O)C(=O)N[C@@H](CC(C)C)C(=O)NCC(=O)N[C@@H](CCC(=O)O)C(=O)N[C@@H](CCC(N)=O)C(=O)N[C@H](C(=O)N[C@H](C(=O)N[C@H](C(=O)N[C@@H](C)C(=O)N[C@H](C(=O)N[C@@H](C)C(=O)N[C@@H](CCC(N)=O)C(=O)N[C@@H](CCC(=O)O)C(=O)N[C@@H](CCC(=O)O)C(=O)N[C@H](C(=O)N[C@@H](CCCCN)C(=O)N[C@@H](CCC(N)=O)C(=O)N[C@@H](CCCCNC(=O)COCC(=O)NCCOCCOCCOCCOCCOCCOCCOCCOCCn1cc(CCCC(=O)Nc2c(CNC(=O)c3cccc(OC(C)=O)c3OC(C)=O)cc(CNC(=O)c3cccc(OC(C)=O)c3OC(C)=O)cc2CNC(=O)c2cccc(OC(C)=O)c2OC(C)=O)nn1)C(N)=O)[C@@H](C)O)[C@@H](C)O)C(C)C)C(C)C)[C@@H](C)O (H-VIELGEQTVVATAQEETKQK(X6)-NH2)
MIC [1]: > 64 µM | MIC [2]: > 64 µM | Activity [3]: inactive

CSCC[C@H](NC(=O)[C@H](CCC(N)=O)NC(=O)[C@@H](NC(=O)[C@H](CC(C)C)NC(=O)[C@H](CC(=O)O)NC(=O)[C@H](CC(=O)O)NC(=O)COCC(=O)NCCOCCOCCOCCOCCOCCOCCOCCOCCn1cc(CCCC(=O)Nc2c(CNC(=O)c3cccc(O)c3O)cc(CNC(=O)c3cccc(O)c3O)cc2CNC(=O)c2cccc(O)c2O)nn1)C(C)C)C(=O)N[C@@H](CO)C(=O)N1CCC[C@H]1C(=O)N[C@@H](CO)C(=O)N[C@H](C(=O)N[C@@H](CCCCN)C(N)=O)C(C)C (X1-DDLVQMSPSVK-NH2)
MIC [1]: > 64 µM | MIC [2]: > 64 µM | Activity [3]: inactive

CC(C)[C@H](NC(=O)[C@@H](NC(=O)[C@@H](NC(=O)[C@H](CCC(N)=O)NC(=O)[C@H](CCC(=O)O)NC(=O)COCC(=O)NCCOCCOCCOCCOCCOCCOCCOCCOCCn1cc(CCCC(=O)Nc2c(CNC(=O)c3cccc(O)c3O)cc(CNC(=O)c3cccc(O)c3O)cc2CNC(=O)c2cccc(O)c2O)nn1)[C@@H](C)O)C(C)C)C(=O)N[C@@H](C)C(=O)N[C@H](C(=O)N[C@@H](C)C(=O)N[C@@H](CCC(N)=O)C(=O)N[C@@H](CCCCN)C(N)=O)[C@@H](C)O (X1-EQTVVATAQK-NH2)
MIC [1]: > 64 µM | MIC [2]: > 64 µM | Activity [3]: inactive

CC[C@H](C)[C@H](NC(=O)[C@H](CCSC)NC(=O)[C@@H](NC(=O)[C@H](C)NC(=O)CNC(=O)[C@H](CC(C)C)NC(=O)[C@H](CC(=O)O)NC(=O)[C@@H](NC(=O)COCC(=O)NCCOCCOCCOCCOCCOCCOCCOCCOCCn1cc(CCCC(=O)Nc2c(CNC(=O)c3cccc(O)c3O)cc(CNC(=O)c3cccc(O)c3O)cc2CNC(=O)c2cccc(O)c2O)nn1)C(C)C)[C@@H](C)O)C(=O)N[C@H](C(=O)N[C@@H](CO)C(=O)N[C@@H](CC(N)=O)C(=O)N[C@@H](CCCCN)C(N)=O)[C@@H](C)O (X1-VDLGATMITSNK-NH2)
MIC [1]: > 64 µM | MIC [2]: > 64 µM | Activity [3]: inactive

CC[C@H](C)[C@H](NC(=O)[C@@H](NC(=O)c1cccc(O)c1O)C(C)C)C(=O)N[C@@H](CCC(=O)O)C(=O)N[C@@H](CC(C)C)C(=O)NCC(=O)N[C@@H](CCC(=O)O)C(=O)N[C@@H](CCC(N)=O)C(=O)N[C@H](C(=O)N[C@H](C(=O)N[C@H](C(=O)N[C@@H](C)C(=O)N[C@H](C(=O)N[C@@H](C)C(=O)N[C@@H](CCC(N)=O)C(=O)N[C@@H](CCC(=O)O)C(=O)N[C@@H](CCC(=O)O)C(=O)N[C@H](C(=O)N[C@@H](CCCCN)C(=O)N[C@@H](CCC(N)=O)C(=O)N[C@@H](CCCCN)C(N)=O)[C@@H](C)O)[C@@H](C)O)C(C)C)C(C)C)[C@@H](C)O ({Benzoyl(2,3-diOH)}-VIELGEQTVVATAQEETKQK-NH2)
MIC [1]: > 64 µM | MIC [2]: > 64 µM | Activity [3]: inactive

CC[C@@H](C)[C@@H](NC(=O)[C@H](NC(=O)c1cccc(O)c1O)C(C)C)C(=O)N[C@H](CCC(=O)O)C(=O)N[C@H](CC(C)C)C(=O)NCC(=O)N[C@H](CCC(=O)O)C(=O)N[C@H](CCC(N)=O)C(=O)N[C@@H](C(=O)N[C@@H](C(=O)N[C@@H](C(=O)N[C@H](C)C(=O)N[C@@H](C(=O)N[C@H](C)C(=O)N[C@H](CCC(N)=O)C(=O)N[C@H](CCC(=O)O)C(=O)N[C@H](CCC(=O)O)C(=O)N[C@@H](C(=O)N[C@H](CCCCN)C(=O)N[C@H](CCC(N)=O)C(=O)N[C@H](CCCCN)C(N)=O)[C@H](C)O)[C@H](C)O)C(C)C)C(C)C)[C@H](C)O ({Benzoyl(2,3-diOH)}-[dV][dI][dE][dL]G[dE][dQ][dT][dV][dV][dA][dT][dA][dQ][dE][dE][dT][dK][dQ][dK]-NH2)
MIC [1]: > 64 µM | MIC [2]: > 64 µM | Activity [3]: inactive

CN[C@@H]1[C@@H](O)[C@@H](O[C@@H]2[C@@H](O)[C@H](O[C@H]3O[C@H](C(C)N)CC[C@H]3N)[C@@H](N)C[C@H]2N)OC[C@]1(C)O (some centres not stated) [GENTAMICIN C2]
MIC [1]: 1 µM | MIC [2]: 4 µM | Activity [3]: inactive

H-DDLVQMSPSVK-NH2
Activity [3]: inactive | Activity [4]: inactive

H-GEQTVVATAQK-NH2
Activity [3]: inactive | Activity [4]: inactive

H-VDLGATMITSNK-NH2
Activity [3]: inactive | Activity [4]: inactive
